This is a sample that favours compounds with a hit; in the whole collection about 2.6% have one here.
ARFGAP1 inh: inhibitors of rat ARFGAP1; Q62848; AID 651572; inhibition, % at 16.5 µM; Arfgap1-stimulated ARF1 GTP hydrolysis, GDP FP detection; 0.26% of 360,000 active;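 active = inhibition above a per-plate limit, mean inhibition of low control wells plus 3 SD, cut at about 25% in these data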;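 note: 0% = DMSO wells with enzyme and 100% = wells lacking Arfgap1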
Target sequence (Q62848 1-136 limits assumed): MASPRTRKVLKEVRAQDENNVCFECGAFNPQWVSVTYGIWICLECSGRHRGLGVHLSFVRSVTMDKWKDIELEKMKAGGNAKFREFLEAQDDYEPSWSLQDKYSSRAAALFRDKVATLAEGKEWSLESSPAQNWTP
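System: truncated rat Arfgap1 GAP domain / Medium: HEPES-based buffer, pH 7.5 / Also added: N-terminally truncated human ARF1-GTP substrate / Incubation: enzyme reaction 120 min at 25 °C after 20 min preincubation / Measured by: FP of antibody-bound GDP Alexa 633 tracer, ex 620/em 688 nm / Replicates: singlicate, each compound tested once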
Calb FLC: affects C. albicans growth with fluconazole; C. albicans CaCi-2 + fluconazole, Alamar Blue growth, 48 h; 0.57% of 300,000 active; growth inhibition, % (concentration not given with the values); AID 1979;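 active = growth inhibition above about 58% in most replicates, limit read from the data, passing the limit was not always enough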;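 note: all wells also contain fluconazole at 8 µg/ml as a sub-toxic cotreatment; 0% = median of DMSO wells and 100% = median of geldanamycin control wells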
ASAP1 inh: blocks human ASAP1-stimulated Arf1 GTP hydrolysis | Q9ULH1 | GDP FP detection | inhibition, % at 16.5 µM | 0.19% of 360,000 active; in the data active = inhibition above about 25%;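 note: 0% = vehicle with enzyme and substrate and 100% = no enzyme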
IMP-1 inhibitor: inhibitors of Pseudomonas aeruginosa IMP-1 metallo-beta-lactamase | purified IMP-1, nitrocefin hydrolysis, epi-absorbance fluorescence | inhibition, % at 5.6 µM | 0.45% of 290,000 active | AID 1556;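 active = inhibition above the mean plus 3 SD of all compounds in the same screening run, cut at about 4.5% in these data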;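 note: 0% = IMP-1 with DMSO and 100% = DMSO wells lacking enzyme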
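Assay system: purified recombinant IMP-1 beta-lactamase. Input: IMP-1 0.2 nM before substrate addition. Buffer or medium: Zinc- and detergent-supplemented HEPES buffer, pH 7.1. Schedule: 25 °C, 15 min preincubation, 25 min reaction. Signal: Epi-absorbance fluorescence, 480 nm excitation, 530 nm emission. Evaluation: percent inhibition from optical density relative to buffer-blank wells.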
PHOSPHO1 block: PHOSPHO1 (human) inhibition | Q8TCT1 | inhibition, % at 13.3 µM | 1.1% of 290,000 active | recombinant PHOSPHO1, absorbance phosphatase assay; in the data active = inhibition above about 60%
Target sequence (Q8TCT1 whole entry, looked up): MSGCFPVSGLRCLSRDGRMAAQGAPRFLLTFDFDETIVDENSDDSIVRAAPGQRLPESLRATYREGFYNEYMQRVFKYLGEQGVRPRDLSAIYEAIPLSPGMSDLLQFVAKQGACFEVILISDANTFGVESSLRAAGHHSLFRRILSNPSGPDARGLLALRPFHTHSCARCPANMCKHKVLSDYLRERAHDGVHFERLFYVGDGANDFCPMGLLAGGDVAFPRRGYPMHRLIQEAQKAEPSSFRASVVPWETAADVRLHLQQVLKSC
VIM-2 inh: inhibitors of Pseudomonas aeruginosa VIM-2 metallo-beta-lactamase; purified VIM-2, nitrocefin hydrolysis, epi-absorbance fluorescence; inhibition, % at 5.6 µM; 0.89% of 290,000 active; AID 1527;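 active = inhibition above the mean of all tested compounds plus 3 SD, cutoff set per screening run, cut at about 7.5% in these data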;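 note: red hydrolysis product quenches plate fluorescence so inhibitors raise well fluorescence; 0% = enzyme with DMSO and 100% = DMSO without enzyme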
The depositor's hits bear a star; ? = inconclusive; · = no result shown.

SMILES	ARFGAP1 inh	Calb FLC	ASAP1 inh	IMP-1 inhibitor	PHOSPHO1 block	VIM-2 inh
CCOC(=O)CN1NC2(CCCCCCC2)NC1=S	4	-4	-10	-4	8	-4
CCOC(=O)[C@]12CCCC=C1N(CCC1=CCCCC1)C(=O)[C@H](CC(=O)NCc1ccc(OC)c(OC)c1)C2	-19	·	-8	·	·	·
O=C(CSc1nccn1-c1cccc(Cl)c1)Nc1ccc2c(c1)OCCO2	17	-14	-8	-4	74*	0
O=C(CCS(=O)(=O)c1ccc(Br)cc1)NCc1cccs1	-1	-2	4	-2	-36	2
O=[N+]([O-])c1ccc(NNC(=S)Nc2ccccc2)cc1	·	?	·	-2	86*	-6
COc1ccc2c(Cl)cc(NC(=O)Nc3c(C)cccc3C)nc2c1	9	·	5	·	·	·
Cc1ccc2nc3c(cc(C(=O)NC4CCS(=O)(=O)C4)n3Cc3ccccc3)c(=O)n2c1 (stereo unspecified)	1	-20	-8	-3	62*	1
CCN1CCN(c2c(S(=O)(=O)c3ccc(Cl)cc3)cnc3ccccc23)CC1	6	·	9	·	·	·
CCOc1cc(CNc2ncc(-c3ccc(OC)cc3)n2C)ccc1O	-8	9	-5	4.8*	20	0
O=C(CCc1c[nH]c2ccccc12)Nc1ccc(Nc2cccnc2)cc1	2	·	6	·	·	·
CN1CCN(c2nc(NCc3ccco3)nc(N)c2[N+](=O)[O-])CC1	-4	1	-13	-3	60*	-3
CNC[C@@H]1OCc2ccccc2-c2c(n(C)c3ccccc23)C(=O)N([C@H](C)CO)C[C@H]1C	5	·	-5	·	·	·
COc1ccc(N2CCN(S(=O)(=O)CCNC(=O)c3ccc(Br)o3)CC2)cc1	-6	-4	-5	-2	65*	-7
CCOc1c(C#N)c(C#N)c2nc(C)cc(C)n12	-19	-12	6	-1	16	3
COc1ccc(-c2ccc(CCC(=O)O)n2CC(C)C)cc1	7	32	-10	7.1*	16	2
CC1CCCCC1NC(=O)CCCn1c(=S)[nH]c2ccccc2c1=O (stereo unspecified)	0	2	5	-5	-8	-4
Cc1ccccc1OCC(=O)Nc1ccc(NC(=O)c2ccco2)cc1	0	-6	0	2	67*	3
CC(C)(C)NC(=O)C(c1ccnc2ccccc12)n1c(=O)c(-c2cc3ccccc3[nH]2)nc2ccccc21 (stereo unspecified)	8	·	17	·	·	·
C[C@H](CO)N1C[C@H](C)[C@@H](CN(C)C(=O)Nc2ccc(C(F)(F)F)cc2)OCc2cn(nn2)CCCC1=O	1	·	2	·	·	·
CCCn1c(C(C)Nc2nc(-c3cccc(Br)c3)cs2)nc2ccccc21 (stereo unspecified)	-11	-2	-7	-1	-2	7.9*
Cc1ccc(C(=O)CSC2=C(C#N)C(c3ccco3)C3=C(CCCC3=O)N2)cc1 (stereo unspecified)	4	29	-2	-2	-11	-4
CCCCn1c(CCn2nc(C)c(Br)c2C)n[nH]c1=S	11	11	14	1	90*	8.1*
CCc1nc2ccc(C(=O)NCCCn3ccnc3)cn2c1N(CC)CCOC	11	·	-4	·	·	·
O=Cc1coc([B-](F)(F)F)c1	3	·	-4	·	·	·
CCN(CC)c1ccc(NC(=O)/C=C\c2ccccc2Cl)cc1	8	31	8	2	69*	3
SMILES	ARFGAP1 inh	Calb FLC	ASAP1 inh	IMP-1 inhibitor	PHOSPHO1 block	VIM-2 inh
C[C@H](NC(=O)[C@@H]1CCCN1C(=O)[C@@H]1CCCN1)c1ccccc1	4	·	7	·	·	·
O=S(=O)(/N=C(/Sc1ccccc1)c1ccccc1)c1ccccc1	-2	-2	2	0	100*	-1
Nc1nc(NCc2ccco2)nc(N2CCCCC2)c1[N+](=O)[O-]	-11	3	6	-4	-2	-3
Cc1c(C=O)c2ccccn2c1C(=O)c1cccs1	-1	-4	-4	-2	-12	8.3*
CC(C)c1[nH]nc2c1C(c1ccccc1)N(c1ccccc1)C2=O (stereo unspecified)	3	·	6	·	·	·
CCn1c(=O)n(Cc2ccco2)c(=N)c2c3c(sc21)COC(C)(C)C3	6	-6	0	-2	63*	-1
Cc1ccc(C)c(N2CCN(C(=O)CCn3c(=S)[nH]c4cc5c(cc4c3=O)OCO5)CC2)c1	4	20	11	-2	70*	-2
